# Assay outcomes from PubChem BioAssay.
# The list is not random: actives were taken first. Their share in the collection is about 1.3%.
# GASC-1 inh: inhibitors of human GASC-1 (JMJD2C) demethylase; Q9H3R0; GST-JMJD2C(1-420) H3K9me3 demethylation, DELFIA europium; inhibition, % at 2.35 µM; 330,000 compounds, 0.069% hits; AID 2099;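 active means more than half of a compound's replicate wells show inhibition beyond 50%, single wells judged on their own value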;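 further: signal counts dimethyl H3K9 product captured on neutravidin plate; 0% = median of DMSO wells and 100% = 0.3 times that DMSO median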
# procasp7 counter: activates human procaspase-7, counter-screen for procaspase-3 activators; P55210; recombinant procaspase-7, Ac-DEVD-pNA absorbance 405 nm; D23A/D198A/D206A triple mutant, cannot self-cleave; scale: DMSO 0, 5 µM enzyme 100; activation, % at 8.5 µM; 330,000 compounds, 0.093% hits;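 active means percent activation above the screen-wide mean plus 3 SD, cut at about 25% in these data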
#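 Replicates: singlicate. Assay system: Procaspase-7 triple mutant (PC-7 D3A). Signal: 405 nm absorbance of p-nitroaniline. Times: 1 h preincubation, 2 h reaction. Buffer or medium: Zinc-free HEPES pH 7.4 with 300 mM NaCl, 0.01% Triton X-100. Also added: DEVD-pNA substrate. Benchmarks: DMSO wells as 0%, DMSO with 5 µM added PC-7 as 100%.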
# GRK2 aptamer HTS: human GRK2 inhibition via aptamer displacement; 330,000 compounds, 0.59% hits; bead flow cytometry, FAM-aptamer displacement from GRK2; AID 488847; P25098; inhibition of aptamer binding, % at 10 µM;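 active means inhibition of aptamer binding above 40%, roughly 3 SD of noise, on plates passing a quality check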;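 further: median bead fluorescence of bound FAM aptamer so fluorescent compounds give negative values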
# Target sequence (P25098 whole entry, looked up): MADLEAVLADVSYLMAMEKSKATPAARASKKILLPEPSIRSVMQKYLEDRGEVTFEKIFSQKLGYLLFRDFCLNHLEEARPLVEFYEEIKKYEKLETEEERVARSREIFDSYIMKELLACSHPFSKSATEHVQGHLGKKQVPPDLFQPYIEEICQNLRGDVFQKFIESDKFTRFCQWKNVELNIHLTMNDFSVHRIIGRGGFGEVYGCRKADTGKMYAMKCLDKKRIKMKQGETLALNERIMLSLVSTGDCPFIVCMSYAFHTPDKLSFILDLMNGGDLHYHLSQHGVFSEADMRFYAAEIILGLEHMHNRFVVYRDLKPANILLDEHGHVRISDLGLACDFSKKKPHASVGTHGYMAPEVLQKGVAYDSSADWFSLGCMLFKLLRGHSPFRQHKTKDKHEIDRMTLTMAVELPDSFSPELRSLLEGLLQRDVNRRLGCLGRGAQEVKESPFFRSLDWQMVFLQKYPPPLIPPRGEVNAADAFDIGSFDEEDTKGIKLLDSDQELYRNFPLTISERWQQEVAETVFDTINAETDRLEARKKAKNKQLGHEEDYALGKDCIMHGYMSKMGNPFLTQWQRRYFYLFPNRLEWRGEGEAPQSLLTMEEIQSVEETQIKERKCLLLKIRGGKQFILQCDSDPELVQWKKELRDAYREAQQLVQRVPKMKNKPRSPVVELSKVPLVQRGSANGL
# procasp3 activ: procaspase-3 (human) activation; P42574; recombinant procaspase-3 D3A, Ac-DEVD-pNA absorbance 405 nm; activation, % at 8.5 µM; 330,000 compounds, 0.11% hits; AID 463141;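 active means activation above the mean of all tested compounds plus 3 SD, cut at about 21% in these data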;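 further: 0% = DMSO alone and 100% = DMSO wells spiked with extra 5 µM PC-3 D3A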
#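 Assay system: Procaspase-3 D3A mutant, all three cleavage aspartates alanine. Buffer or medium: Zinc-free HEPES saline buffer with Triton X-100. Times: 1 h compound preincubation, 2 h substrate hydrolysis at 25 °C. Measured by: 405 nm absorbance of p-nitroaniline, reads at 0 and 120 min. Read-out basis: percent activation relative to control range. Replicates: singlicate.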
# VLA-4 inh: inhibition in a human VLA-4 binding assay; P13612; VLA-4 expressing cells, ligand binding flow cytometry; inhibition, % (about 7 µM as worked out from the volumes in the protocol); 330,000 compounds, 0.2% hits; AID 2557; in the data active means inhibition above about 50%
# Lipid droplet: hepatic lipid droplet formation modulation; AML12 mouse hepatocytes, oleate lipid droplets, BODIPY imaging; inhibition, % at 6.5 µM; 240,000 compounds, 0.4% hits;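 active means lipid droplet intensity inhibited by at least 50%, with more than 500 cells counted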
#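 Assay system: AML12 mouse liver cells | Compound: 6.5 µM single-point dosing | Schedule: Overnight exposure | Technique: Fluorescence imaging, 20x objective, two fields per well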
# * marks the source's active call; other numbers are inactive results; · = not tested or not shown.
SMILES,GASC-1 inh,procasp7 counter,GRK2 aptamer HTS,procasp3 activ,VLA-4 inh,Lipid droplet
COC(=O)c1ccc(COc2ccc(F)cc2)o1,-2.1,1.7,0.0,7.6,10.9,60.9*
CCCOc1ccc(C(=O)CCC(=O)OCC(=O)Nc2ccc(OCC)cc2)cc1,-3.0,2.7,85.0*,-12.8,-0.3,-0.2
Cc1cccn2c(=O)c(C(=O)NC3CC(C)CC(C)(C)C3)c(O)nc12 (stereo unspecified),52.5*,-0.9,2.0,-2.8,-15.1,·
O=C(NC(=S)Nc1ccccn1)c1ccccc1,-9.6,5.7,5.0,7.1,5.0,60.9*
O=C(COC(=O)CNC(=O)c1ccc([N+](=O)[O-])o1)Nc1ncc(C(F)(F)F)cc1Cl,4.4,-9.0,0.0,-0.5,-2.4,·
COc1ccc(S(=O)(=O)N2CCN(C(=O)NCc3ccc(C)cc3)CC2)cc1,5.7,0.0,0.0,1.2,7.0,11.4
COc1ccc(NC(=O)c2cc(-c3ccc(C)cc3)on2)cc1OC,-9.8,11.6,0.0,0.4,13.9,-12.0
N#C/C(=C\c1sc(N2CCOCC2)nc1-c1ccccc1)C(=O)Nc1cccc2ccccc12,·,·,·,·,·,55.6*
O=C(COC(=O)/C=C/c1cccc(F)c1)NC1CCCCCC1,7.9,7.3,5.0,-5.2,-0.6,·
Cc1nc(-c2nc(-c3c(C(=O)NNC(=O)c4ccc(Cl)cc4)noc3C)cs2)cs1,-8.7,6.4,4.0,19.6,1.0,12.0
CCC(C)NC(=O)CSc1ccc(Cl)cc1 (stereo unspecified),-15.5,-0.3,3.0,1.5,-3.8,-0.4
Cc1nnc(NC(=O)CSc2nccn2Cc2ccc(F)cc2)s1,9.3,-1.7,42.0*,-4.6,-1.4,-2.9
CCCCCCn1c(N2CCN(c3cccc(Cl)c3)CC2)nc2c1c(=O)[nH]c(=O)n2C,14.4,7.8,1.0,2.6,19.9,·
CCOc1ccc(S(=O)(=O)Nc2cccc(C(=O)NCCCN3CCCC3=O)c2)cc1,-4.6,5.9,5.0,3.6,8.3,·
O=C(C(=O)c1ccc(O)cc1)c1ccccc1,1.3,4.0,0.0,5.7,58.1*,-0.6
Cc1nc(SCc2ccccc2)[nH]c(=O)c1CC(=O)OCC(C)C,30.0,-6.9,1.0,2.4,7.8,-3.3
Cc1cc(C)cc(OCC(=O)N/N=C/c2ccncc2)c1,2.2,2.3,55.0*,-2.6,33.1,-1.1
Cc1cc2n(n1)C(c1ccc(N(C)C)cc1)Nc1ccccc1-2 (stereo unspecified),12.1,47.2*,0.0,19.9,6.0,·
Cc1ccccc1NC(=O)Cc1nc(COC(=O)c2cc([N+](=O)[O-])ccc2N)cs1,4.2,-0.5,55.0*,-2.7,-7.3,-1.5
O=C(COC(=O)c1ccccc1OCc1ccccc1Cl)NCC1CCCO1 (stereo unspecified),1.3,1.8,0.0,-6.2,3.9,·
COc1ccc(-c2c(O)c(C#N)c(-c3ccccc3)n(-c3ccc(OC)cc3)c2=O)cc1,-0.8,4.1,97.0*,-7.5,-10.2,0.2
CC(=O)c1ccc(S(=O)(=O)NCCc2cn3ccc(C)cc3n2)cc1,-7.3,-1.9,5.0,3.3,7.3,-27.3
COc1ccc(C)cc1NC(=O)C(Sc1nnc(Nc2cc(C)ccc2OC)s1)c1ccccc1 (stereo unspecified),-7.5,2.6,0.0,3.9,10.5,73.4*
COc1ccc(OC)c(Nc2nc(-c3cccs3)cs2)c1,50.9*,1.1,4.0,-1.1,-0.8,-2.0
COc1ccc2c(c1)c(CC(=O)Nc1cc(C)ccc1C)c(C)n2C(=O)c1ccc(Cl)cc1,0.7,2.0,0.0,5.3,8.4,68.4*
SMILES,GASC-1 inh,procasp7 counter,GRK2 aptamer HTS,procasp3 activ,VLA-4 inh,Lipid droplet
CCOC(=O)c1c(C)[nH]c(C)c1S(=O)(=O)NCCc1cccs1,-3.8,-3.8,7.0,7.7,12.7,-2.6
COc1cccc(-c2cc(C(=O)Nc3ccccc3)c3ccccc3n2)c1,9.9,2.8,0.0,-17.4,8.1,·
CCOC(=O)c1sc2nc3c(SCC(=O)O)cc(C(=O)c4cc(F)ccc4O)cn3c(=O)c2c1C,1.9,7.6,9.0,-2.7,22.1,9.5
CN(C)CCCN(C(=O)c1ccc([N+](=O)[O-])o1)c1nc2cc3c(cc2s1)OCO3,-2.3,4.0,55.0*,4.3,13.8,-1.1
O=C(N/N=C/c1ccc(OC(=O)c2ccccc2Cl)cc1)c1cc(O)cc(O)c1,0.0,·,55.0*,·,-14.2,14.7
O=C(Nc1ccc(O)c(-c2nc3ccccc3s2)c1)c1cc(=O)c2ccccc2o1,-2.6,2.2,90.0*,-3.0,1.5,3.1
COc1ccc(NC(=O)CN(C)C(=O)c2cc(-c3ccco3)nc3ccccc23)cc1,5.5,-8.8,76.0*,5.1,0.1,·
FC(F)Sc1nc2ccccc2[nH]1,-1.4,-7.9,4.0,-5.8,10.8,-2.1
Cc1ccc(N2C(=O)C(NC(=O)c3ccccc3F)(C(F)(F)F)C3=C2CC(C)(C)CC3=O)cc1 (stereo unspecified),-2.7,-5.0,75.0*,-0.2,-11.6,16.0
CC(C)CN(C(=O)/C=C/c1nc2ccccc2s1)C1CCS(=O)(=O)C1 (stereo unspecified),6.8,5.6,5.0,6.6,-6.1,·
CCn1c(SCc2ccccc2F)nnc1-c1ccncc1,1.8,-3.0,0.0,-1.6,6.2,24.3
CC(=O)c1ccccc1OCC(O)Cn1ccnc1 (stereo unspecified),-14.3,-1.0,0.0,2.1,-2.2,-1.4
COc1ccc(CNC(=O)CSc2nnnn2Cc2ccccc2)cc1,51.7*,1.9,1.0,2.9,-10.4,·
COc1ccc(S(=O)(=O)N2CCC(C(=O)NCC3CCCCC3)CC2)cc1,-1.8,-2.6,3.0,9.7,19.8,-2.4
Cc1nc2ccc(CN(C)c3ccc(C(=O)N[C@@H](CCC(=O)O)C(=O)O)s3)cc2c(=O)[nH]1,-12.4,-31.4,53.0*,-10.3,52.0*,·
C=C(C)C(=O)Nc1ccc2c(c1)OCCOCCOCCO2,1.6,2.3,93.0*,-3.8,-3.0,3.4
CCCCCC/C=C/c1ccc(OC)c([C@H]2[C@H]3C=CC[C@@H](C)[C@@H]3C(=O)N2Cc2ccccc2)c1,2.5,-8.6,1.0,13.8,2.5,26.3
CN1CCN(/N=C/c2c3ccccc3c(Cl)c3ccccc23)CC1,-0.6,-6.2,0.0,-3.8,57.2*,11.0
Cc1cc(C(=O)NC2CCCc3c2cnn3-c2ccccc2F)nc(C)n1 (stereo unspecified),-13.0,-0.1,3.0,1.2,-9.4,4.7
CCNc1nc(NCC)n2c(SCC(=O)Nc3ccc(Br)cc3F)nnc2n1,7.3,-9.9,5.0,-15.1,1.1,·
COC1=C(N)C(=O)c2nc(-c3nc(C(=O)O)c(C)c(-c4ccc(OC)c(OC)c4O)c3N)ccc2C1=O,·,-0.3,66.0*,4.4,40.7,-38.5
